Screens as filed in PubChem BioAssay.
Shown are actives, neighbours in structure and some others; about 9.5% of the full set was active somewhere.
D1 mod – D1 CRE-luciferase signal change, two-sided – cell-based, HEK293 D1, dopamine EC30, D1 allosteric modulator project, primary screen. AID 641, 2007. dopamine EC30 potentiation; actives deviate in either direction. B-score at 10 µM. actives 5.9% (n = 58,000);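 active means luminescence count or its row- and column-corrected plate score outside the 99.7% band of the plate's sample wells, on either side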
M1 agonist – M1 muscarinic receptor agonists, primary screen, CHO-M1 cells, Fluo-4 calcium, agonist mode. AID 626, 2007. Muscarinic acetylcholine receptor M1. B-score at 10 µM. actives 3% (n = 64,000). Fluo-4 calcium fluorescence; hits give high values;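 active means fluorescence rise, raw or as B-score row- and column-corrected plate score, outside the 99.7% band of its plate's samples, either direction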
Htt clearance – clearance of mutant huntingtin inclusions, primary screen, imaging, HeLa Exon1htt(103Q)mCFP, confocal imaging; aggregate imaging; zero = plate's median compound well; inhibition, % at 1.5 µM; actives 0.42% (n = 47,000);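 active means inhibition of aggregate fluorescence above about 70%, also judged a hit by eye on the cell image, limit read from the data, passing the limit was not always enough; inconclusive means no rule stated for this call; inactive means not judged a hit on image review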;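 further: cells exposed to compound for three days before fixation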
HEK293 NFkB inh – inhibitors of PMA/ionomycin-induced NF-kB reporter, primary screen, antigen receptor NF-kB inhibitor project, cell-based, HEK-293 luciferase reporter, luminescence; HEK-293 NF-kB luciferase reporter; inhibition, % at 3 µM; actives 0.21% (n = 62,000);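 active means inhibition above the mean of all tested compounds plus 3 SD, cut at about 40% in these data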;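 further: 0% = stimulated DMSO wells and 100% = 10 µM reference inhibitor 5653914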
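System – HEK-293 cells with stable firefly luciferase reporter driven by four HIV NF-kB elements · Doses – one dose, 3 µM · Schedule – 1 h compound pre-incubation, 16 h PMA/ionomycin at 37 °C · Technique – luminescence from luciferase substrate reagent · Measure – percent inhibition normalized per plate to DMSO and reference-inhibitor controls · Replicates – tested once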
M1 antag – antagonists of rat M1 muscarinic receptor | CHO-M1 cells, Fluo-4 calcium, ACh EC80 antagonist mode; hits give low values | AID 628, 2007 | actives 3.4% (n = 64,000) | Muscarinic acetylcholine receptor M1 (Rattus norvegicus), P08482 | B-score at 10 µM;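 active means calcium fluorescence response, raw or row-and-column corrected B-score, differing from the plate sample mean either way at a set confidence level, mostly lower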
Target sequence (P08482 whole entry, looked up): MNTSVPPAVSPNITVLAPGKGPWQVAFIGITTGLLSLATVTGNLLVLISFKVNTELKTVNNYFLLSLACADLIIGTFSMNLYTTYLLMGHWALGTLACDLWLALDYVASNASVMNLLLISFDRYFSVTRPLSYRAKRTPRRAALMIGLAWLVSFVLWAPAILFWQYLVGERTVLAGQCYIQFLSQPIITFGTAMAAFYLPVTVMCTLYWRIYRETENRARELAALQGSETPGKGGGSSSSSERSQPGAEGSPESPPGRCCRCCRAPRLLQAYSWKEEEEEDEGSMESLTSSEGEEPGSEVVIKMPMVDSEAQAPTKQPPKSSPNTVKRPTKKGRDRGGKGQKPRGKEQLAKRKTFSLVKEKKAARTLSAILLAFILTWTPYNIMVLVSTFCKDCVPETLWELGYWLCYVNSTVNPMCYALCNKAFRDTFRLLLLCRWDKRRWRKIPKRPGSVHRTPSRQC
Jurkat tox 60K – cytotoxicity toward Jurkat T cells, primary screen, cytotoxicity control, cell-based, Jurkat E6.1, 60K MLSMR library | Jurkat E6.1 viability, ATP luminescence, 48 h | inhibition, % at 4 µM | AID 463, 2006 | actives 1.2% (n = 56,000);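 active means inhibition above the mean inhibition of all tested compounds plus 3 SD, cut at about 28% in these data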
M1 antag confirm – rat M1 muscarinic receptor antagonists, confirmation, CHO cells, Fluo-4 calcium, duplicate | shares compounds with M1 antag | ACh EC80 antagonism; hits give low values | calcium response (max-min fluorescence) at 10 µM | actives 43% (n = 1,700) | AID 677, 2007;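 active means calcium response below the same-plate mean of wells given acetylcholine alone at its 80%-effect dose, minus 3 SD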;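 further: raw fluorescence intensity difference in arbitrary instrument units and not normalized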
mGluR4 antag – human mGluR4 response to M1 antagonist hits, M1 allosteric modulator project, cell-based, antagonist mode, secondary assay 1. shares compounds with M1 antag. CHO-mGluR4 calcium flux, Fluo-4 fluorescence, glutamate EC80; hits give low values. fluorescence response (max-min) at 10 µM. actives 0.9% (n = 1,700). AID 678, 2007;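 active means fluorescence response below the plate's average for near-maximal glutamate wells, less 3 SD of those wells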;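 further: raw unnormalized fluorescence span taken in the window right after glutamate addition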
* = called active by the depositor; ? = inconclusive; nt = no result given.

SMILES | D1 mod | M1 agonist | Htt clearance | HEK293 NFkB inh | M1 antag | Jurkat tox 60K | M1 antag confirm | mGluR4 antag
COc1ccccc1C(=O)NC(C)C(c1cccs1)N1CCOCC1 (stereo unspecified) | 0.0073 | -0.29 | 17 | 14 | -3.5* | -5 | 656 | 249
O=c1cc(-c2ccccc2)c2ccc(O)c(CN3CCCCC3)c2o1 | -3.1 | -1.3 | -10 | 3 | -0.7 | 4 | nt | nt
O=C(O)c1cccc(Cn2cc(Br)cn2)c1 | -0.68 | -0.72 | -67 | 18 | -0.86 | -2 | nt | nt
CC(C)(C)C1(c2ccccc2)NC(=O)N(CC(=O)N2CCOCC2)C1=O (stereo unspecified) | nt | 0.57 | 19 | 7 | 0.0075 | 4 | nt | nt
Cc1cc(C)n2ncc(C(=O)NCc3cccnc3)c2n1 | -1.4 | 0.33 | nt | 15 | 0.37 | -4 | nt | nt
Oc1ccccc1C1=Nc2ncnn2C(c2ccc(F)cc2)C1 (stereo unspecified) | 1.5 | 0.082 | nt | 11 | -0.17 | 4 | nt | nt
COc1cccc(OC)c1C(=O)N1CCN(Cc2ccccc2C(F)(F)F)CC1 | 3.3 | -0.038 | 0 | 20 | -3* | 2 | 540 | 200
CCOC(=O)c1sc(NC(=O)CSc2n[nH]c(-c3ccc(Cl)cc3Cl)n2)c(C#N)c1C | nt | nt | -10 | nt | nt | nt | nt | nt
CS(=O)(=O)N1CCN(C(=O)C2c3ccccc3Oc3ccccc32)CC1 | 0.0074 | -0.28 | 27 | 22 | -2.2* | 3 | 365* | 200
C=CCNC1=C(Cl)C(=O)N(c2ccccc2Cl)C1=O | 0.36 | -1.3 | -23 | -2 | -0.02 | 0 | nt | nt
COc1ccc(C(=O)N2CCOCC2)cc1Br | -0.3 | 0.83 | -4 | 14 | 1.3 | 2 | nt | nt
CCOC(=O)c1[nH]c2ccc(OCC)cc2c1NC(=O)CN1CCN(c2ccccn2)CC1 | 1.2 | 1 | nt | 15 | -2.5* | -4 | 581 | 198
c1coc(Cn2c(SCc3nc4ccccc4[nH]3)nnc2-c2cccs2)c1 | 0.74 | 0.16 | nt | 4 | -2.3* | nt | 659 | 226
CCOC(=O)Cn1c(CN2CC(C)OC(C)C2)nc2c1c(=O)n(C)c(=O)n2C (stereo unspecified) | 0.27 | -1.3 | nt | 4 | 0.017 | -12 | nt | nt
CSc1cccc(NC(=O)CSc2nc3ccccc3o2)c1 | 0.1 | -0.012 | -46 | 6 | -3.3* | -2 | 577 | 272
CC(C)OC(=O)CSc1nc(-c2ccc(F)cc2)cc(C(F)(F)F)n1 | nt | nt | 38 | nt | nt | nt | nt | nt
CCCCn1nnnc1NCc1ccc(N2CCCC2)cc1 | 0.49 | -0.82 | -41 | -2 | -3.7* | 0 | 544 | 240
CCOC(=O)C1CCCCN1Cc1cccc(OC)c1OC (stereo unspecified) | nt | nt | 50 | nt | nt | nt | nt | nt
CCOC(=O)c1c(C)[nH]c(C(=O)CN2C(=O)NC(C)(c3ccc(C)cc3)C2=O)c1C (stereo unspecified) | nt | 5 | nt | 11 | -2.1 | 3 | nt | nt
CCCn1c(=NC(=O)c2ccncc2)c(C(=O)OCC)cc2c(=O)n3cccc(C)c3nc21 | -0.37 | 0.54 | nt | 15 | -0.73 | -3 | nt | nt
Oc1cccc(Nc2nc(NCC3CCCO3)c3ccccc3n2)c1 (stereo unspecified) | -5* | 1.6 | nt | 6 | -3.9* | 5 | 357* | 224
Cc1ccc(C)c(Cn2nnc3c(=O)[nH]c(C(=O)NCc4ccco4)nc32)c1 | nt | -0.83 | nt | -1 | -2.4* | -3 | 560 | 251
Nc1[nH]c(=S)[nH]c(=O)c1-c1ccccc1 | 0.53 | 0.57 | -192 | 8 | -2.3* | 0 | 638 | 172
CCOC(=O)c1cc(C)n(CCCN2CCOCC2)c1C | -1.7 | -0.2 | nt | 0 | -1* | 2 | 403* | 204
CCOC(=O)c1ccc(S(=O)(=O)N2CCN(CC3CC=CCC3)CC2)cc1 (stereo unspecified) | -0.53 | -0.12 | nt | 7 | -0.15 | 0 | nt | nt
SMILES | D1 mod | M1 agonist | Htt clearance | HEK293 NFkB inh | M1 antag | Jurkat tox 60K | M1 antag confirm | mGluR4 antag
Cc1ccc(S(=O)(=O)NC(CC(=O)N2CCc3ccccc32)c2ccco2)cc1 (stereo unspecified) | -2.2 | 0.35 | 56 | 12 | -4.4* | 0 | 484 | 189
CCCc1noc2c1/C(=N\O)CC(CC(C)SCC)C2 (stereo unspecified) | 2 | 0.62 | -7 | 10 | -0.28 | 7 | nt | nt
O=C(c1ccco1)n1nc(-c2ccco2)nc1SCc1ccccc1 | nt | nt | 10 | nt | nt | nt | nt | nt
CC1=NC(Nc2nc(C)c3ccccc3n2)=NC(C)(C)C1 | -4.1* | -0.17 | nt | 5 | -9.6* | 16 | 224* | 212
CCOC(=O)c1nnn(-c2nonc2N)c1CSc1ccccn1 | 0.27 | 0.5 | 0 | -2 | 0.44 | -8 | nt | nt
Cn1c(CCN2CCCCC2)nc2cc(NC(=O)Nc3ccccc3)ccc21 | 0.027 | 0.4 | -34 | 4 | -4.4* | -4 | 194* | 188
COc1ccc(C2(O)CCN(CCCCOc3ccccc3)CC2)cc1 | -1.9 | -0.46 | 31 | 11 | -2.6* | -3 | 477* | 242
CC1CCCN(c2nc3c(c(=O)[nH]c(=O)n3C)n2CCSc2nc3ccccc3o2)C1 (stereo unspecified) | nt | -0.48 | nt | 9 | -0.63 | -3 | nt | nt
COC(=O)C1=C(C)NC(=O)NC1c1cn(-c2ccccc2)nc1-c1cccs1 (stereo unspecified) | 1.8 | -1.1 | nt | 7 | -2.7* | nt | 429 | 203
CCOC(=O)Nc1ccc2c(c1)N(C(=O)CN(CC)CC)c1ccccc1C=C2 | -0.53 | 0.11 | nt | 22 | -5.9* | -7 | 28* | 232
O=C(O)CCC(=O)Nc1ccc(S(=O)(=O)Nc2nccs2)cc1 | 0.4 | -0.078 | nt | nt | -11* | nt | 695 | 195
Cc1ccccc1-c1nc2ccccc2[nH]1 | nt | nt | 8 | nt | nt | nt | nt | nt
c1ccc(CN2CCC(N3CCN(Cc4ccc5c(c4)OCO5)CC3)CC2)cc1 | -0.79 | -0.5 | nt | 16 | -2.3* | 8 | 330* | 197
CCCCc1cc(=O)oc2cc(C)c(CN3CCCC3)c(O)c12 | 2.2 | -0.58 | -357 | 1 | 0.064 | -1 | nt | nt
CC(=O)C1=C(Nc2ccc(C)cc2)CC(C)(O)C(C(C)=O)C1c1ccco1 (stereo unspecified) | 0.042 | 0.079 | nt | 19 | -13* | 5 | 646 | 233
O=C(CSc1nnnn1C1CCCC1)NCc1ccccc1 | nt | nt | -100 | nt | nt | nt | nt | nt
